Hits are enriched below; roughly 2.7% of the tested compounds scored in any of these assays.
S100A4 MyoIIA: inhibitors of S100A4-myosin IIA peptide binding, primary screen, biochemical, fluorescence polarization, TAMRA-MyoIIA peptide. Protein S100-A4 (Homo sapiens), P26447. 0.14% of 360,000 active. inhibition, % at 10.7 µM;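 active = mean inhibition of at least 70% across replicates, with every replicate also reaching that level; inconclusive = mean inhibition reaches 70% but some replicates fall short; inactive = mean inhibition below 70%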
Target sequence (P26447 whole entry, looked up): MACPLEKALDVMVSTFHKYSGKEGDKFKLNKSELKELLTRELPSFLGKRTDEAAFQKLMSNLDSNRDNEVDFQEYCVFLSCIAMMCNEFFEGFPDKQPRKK
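Test system – S100A4 monomer (human) · Compound – single-point compound testing · Schedule – 5 min incubation before reading · Probe or stimulus – TAMRA-labelled myosin IIA heavy-chain peptide probe, 5 nM · Benchmarks – neutral control DMSO, positive control TFP · Medium – Calcium-containing HEPES buffer, pH 7.2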
SIRT5 block: SIRT5 desuccinylase inhibitors, primary screen, biochemical, fluorescence imaging, single point, set 5; NAD-dependent protein deacylase sirtuin-5, mitochondrial (Homo sapiens), Q9NXA8; Purified SirT5, succinyl-peptide AMC, trypsin-coupled fluorescence; inhibition, % at 15 µM; 1.1% of 330,000 active; in the data active = inhibition above about 15%; inconclusive = no clear call, values can overlap the other calls
Target sequence (Q9NXA8 whole entry, looked up): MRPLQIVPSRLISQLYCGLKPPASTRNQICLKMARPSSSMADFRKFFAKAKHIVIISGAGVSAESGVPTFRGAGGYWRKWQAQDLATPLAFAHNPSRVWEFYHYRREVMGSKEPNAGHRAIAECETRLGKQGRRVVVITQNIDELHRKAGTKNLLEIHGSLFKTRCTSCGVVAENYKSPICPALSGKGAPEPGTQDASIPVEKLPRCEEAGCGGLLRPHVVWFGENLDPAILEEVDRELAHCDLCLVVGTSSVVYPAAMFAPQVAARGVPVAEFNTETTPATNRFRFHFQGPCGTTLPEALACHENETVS
AF4-AF9 inh: inhibitors of AF4 peptide binding to AF9, primary screen, biochemical, AlphaScreen, biotin-AF4 peptide, FLAG-AF9, single point; AID 651704, 2012; inhibition, % at 10 µM; 0.47% of 350,000 active; Protein AF-9 (Homo sapiens), P42568;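 active = every replicate reaching a set inhibition limit, whatever the replicate mean, cut at about 25% in these data; inconclusive = mean inhibition reaches that limit but some replicates miss it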
CaV13 FRET inh: Primary screen for inhibitors of IQ motif and Ca2+-dependent inactivation inhibitor domain binding in CACNA1D, Förster resonance energy transfer in living cells, …; HEK cells, CFP/YFP FRET ICDI-IQ, plate reader, 10 min; percent FRET-ratio fall versus neutral wells; inhibition, % at 12.3 µM; 0.098% of 340,000 active; AID 743397;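 active = mean replicate inhibition of at least 30% and at least 1% of replicates passing that level; inconclusive = only one of the two criteria is met; inactive = neither criterion is met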
DENV2 CPE: inhibitors of DENV2 cytopathic effect, primary screen, cell-based, plate reader, single concentration; DENV2-infected cells, cytopathic effect rescue; CPE inhibition, % at 9.99 µM; 1.7% of 350,000 active; AID 651640, 2012; in the data active = CPE inhibition above about 20%, passing the limit was not always enough; inconclusive = no clear call, values can overlap the other calls; tested in BHK-21 cells
Numbers stand for hits; 0 = inactive; ? = inconclusive; - = no result given; + = active, no number; ! = not active in a repeat.

SMILES	S100A4 MyoIIA	SIRT5 block	AF4-AF9 inh	CaV13 FRET inh	DENV2 CPE
O=S1(=O)CC(N2CCN(CCO)CC2)CN1Cc1cn(Cc2cccc(C(F)(F)F)c2)nn1 (configuration not stated)	0	23	0	0	0
Cn1cc([N+](=O)[O-])c(C(=O)Nc2ccc(C(=O)N3CCCCC3)cc2)n1	0	0	0	0	39
C[C@@H]1CN([C@@H](C)CO)C(=O)Cc2cc(NC(=O)Nc3cccc4ccccc34)ccc2O[C@@H]1CN(C)Cc1ccc(C(=O)O)cc1	0	0	0	-	48.9
CC(=O)c1sc(N/N=C\c2ccc(N(C)C)cc2)nc1C	0	-	0	+	0
N#C[C@@H]1[C@@H](c2ccc(C#CC3CCCCC3)cc2)[C@H](CO)N1C(=O)Cc1ccccn1	0	0	0	-	67
CN(C)CC(=O)N1[C@H](C#N)[C@H](c2ccc(C#CC3CCCCC3)cc2)[C@@H]1CO	0	0	0	-	40
C[C@@H]1CN([C@H](C)CO)C(=O)c2cccc(NC(=O)c3nc4ccccc4s3)c2O[C@H]1CN(C)C(=O)NC1CCCCC1	0	0	0	-	45
CCc1ccccc1OCC(=O)NNCC(=O)Nc1cccc(C#N)c1	0	0	0	0	41
COc1ccc(NC(=O)N(C)C[C@H]2Oc3ccc(NS(=O)(=O)c4cn(C)cn4)cc3C(=O)N([C@@H](C)CO)C[C@H]2C)cc1	0	0	0	-	0
COC(=O)[C@H]1[C@H](CO)[C@H]2Cn3c(ccc(/C=C/c4ccccc4)c3=O)[C@H]2N1C(=O)c1cnccn1	0	0	0	-	0
COc1ccc(NC(=O)N(C)C[C@@H]2Oc3ccc(NC(=O)c4ccncc4)cc3CC(=O)N([C@H](C)CO)C[C@@H]2C)cc1	0	0	0	-	44
C[C@@H]1CN([C@H](C)CO)C(=O)c2cc(NS(=O)(=O)c3ccc(Cl)cc3)ccc2O[C@@H](C)CCCCO[C@@H]1CN(C)C(=O)c1ccccc1	0	0	0	-	0
COCC(=O)N1CC2(CN(Cc3ccccc3)C2)c2c([nH]c3cc(OC)ccc23)[C@H]1CO	0	-	0	-	?
Cc1ccc(S(=O)(=O)N[C@H]2CC[C@@H](CCNC(=O)Nc3ccc(Cl)cc3)O[C@H]2CO)cc1	0	103	0	-	0
COc1ccc2c3c([nH]c2c1)[C@@H](CO)N(C(=O)CN(C)C)CC31CCN(Cc2ccccc2Cl)CC1	0	0	30	-	0
COc1ccc(NC(=O)Nc2cccc3c2O[C@H](CN(C)Cc2ccccc2)[C@H](C)CN([C@H](C)CO)C3=O)cc1	0	0	0	-	29.5
NC(=S)NC1CC2CC1C1C=CCC21 (configuration not stated)	0	0	0	0	0
COc1cccc(CN(C)S(=O)(=O)c2cccs2)c1	0	0	0	0	24.8
Cc1noc(C)c1NC(=O)N[C@@H]1C=C[C@@H](CC(=O)Nc2ccccc2)O[C@@H]1CO	0	0	0	-	0
C[C@@H]1CN([C@@H](C)CO)C(=O)c2cccc(NC(=O)c3ccc(-c4nccs4)cc3)c2O[C@@H]1CN(C)Cc1ccc(C(F)(F)F)cc1	0	26	0	-	0
O=C1NC(=O)C2(CCCc3ccc(N(CCO)CCO)cc32)N1 (configuration not stated)	0	-	0	0	0
C[C@@H]1CN([C@@H](C)CO)C(=O)Cc2cc(NC(=O)C3CC3)ccc2O[C@H]1CN(C)S(=O)(=O)c1ccccc1	0	0	0	-	34
COc1ccc2c3c(n(C)c2c1)[C@@H](CO)N(C(=O)CN(C)C)CC31CCN(Cc2cccnc2)CC1	0	0	0	-	0
COc1cc(/C=C/C(=O)OCC(=O)Nc2cc(S(=O)(=O)N3CCCCC3)ccc2C)ccc1O	0	0	?	0	22
COc1cc2c(cc1OC)C(c1cccc(Cl)c1)CC(=O)N2 (configuration not stated)	0	0	0	0	0
SMILES	S100A4 MyoIIA	SIRT5 block	AF4-AF9 inh	CaV13 FRET inh	DENV2 CPE
CCCC[C@]12CCCC(=O)N1CCc1c2[nH]c2ccccc12	0	0	0	-	0
C[C@@H]1CN([C@H](C)CO)C(=O)c2cc(-c3cccc(F)c3)cnc2O[C@@H]1CN(C)C(=O)C1CCC1	0	0	0	-	0
CCN(CC)c1ccc(C(=O)O)cc1	0	0	0	0	0
O=C(Nc1c[nH]c(=O)[nH]c1=O)c1ccc2c(c1)C(=O)N(c1cccc([N+](=O)[O-])c1)C2=O	0	0	0	0	0
O=C(c1ccccc1)N1CC(=O)N2[C@@H](CO)[C@H](c3ccc(-c4ccccc4)cc3)[C@@H]2C1	?	0	0	-	0
Cc1ccc(S(=O)(=O)N(C)C[C@H]2OCCCC[C@@H](C)Oc3ccc(NS(=O)(=O)c4ccccc4)cc3C(=O)N([C@H](C)CO)C[C@H]2C)cc1	0	19.5	0	-	0
CCCNC(=O)N1C[C@H]2[C@@H](c3ccccc31)[C@@H](CO)N2CC1CCCC1	0	0	0	-	0
O=C(C[C@H]1CC[C@H](NC(=O)Nc2ccccc2F)[C@H](CO)O1)NCc1ccc(-c2ccccc2)cc1	0	0	0	-	0
O=c1c(O)c(-c2ccccc2)oc2cc(O)cc(O)c12	0	-	0	-	?
O=C(Nc1cccc(Cl)c1)N1[C@@H]2CNC[C@H]1C2c1ccc(-c2ccccc2)cc1 (some centres not stated)	0	0	0	-	67!
C[C@@H]1CN([C@H](C)CO)C(=O)Cc2cc(NC(=O)Nc3ccc(C(F)(F)F)cc3)ccc2O[C@H]1CN(C)Cc1ccc2c(c1)OCO2	100.6	0	0	-	?
Cc1ccc2c(c1)N(CCC(=O)NCCCN1CCCC1)C(=O)CO2	0	0	0	0	0
CCCC(=O)NC(c1cccc([N+](=O)[O-])c1)c1ccc2cccnc2c1O (configuration not stated)	0	0	34	0	0
O=C1NC[C@H](CCCCN2CCN(CCc3ccccc3)C(=O)C2=O)N(CCc2ccc(O)cc2)C1=O	0	-	0	0	0
CN1c2ccc(Br)cc2[C@H]2[C@H](CCN2S(=O)(=O)c2ccccc2)[C@H]1CO	0	0	0	-	0
COc1ccc(C(=O)NCc2ccc3c(c2)cc(C)n3C)cc1	0	0	0	0	0

Compound activity as filed in PubChem BioAssay.
